Published values pooled from the literature.
Compare with care: the assays were run in different laboratories.
Transmembrane protease serine 6: Transmembrane protease serine 6 (Homo sapiens, UniProt Q8IU80)
Palmitoyl-protein thioesterase 1: Palmitoyl-protein thioesterase 1 (Homo sapiens, UniProt P50897)

CC(C)C[C@@H](C(=O)N[C@@H](CCCNC(=N)N)C(=O)c1nc2ccccc2s1)N(C)C(=O)[C@H](Cc1cscn1)NC(=O)CCc1ccccc1 — remaining activity (Transmembrane protease serine 6; enzyme activity; inhibitor; 0.1 µM): 19%
CNc1ncc2c(/C=C/C(=O)N3CCC(OC)CC3)nn(Cc3cccc(C(F)(F)F)c3)c2n1 — remaining activity (Epidermal growth factor receptor (EGFR, Homo sapiens, UniProt P00533); enzyme activity; inhibitor; radiometric; 1 µM): 108%
NC(=O)c1c(OCc2c(F)cc(Br)cc2F)nsc1NC(=O)NCCCCN1CCCC1 — inhibition (Palmitoyl-protein thioesterase 1; enzyme activity; inhibitor; 125 µM): 8.63%
N=C(N)NCCC[C@H](NC(=O)[C@H](CC1CC1)NC(=O)[C@H](Cc1cscn1)NC(=O)CCc1ccccc1)C(=O)c1nc2ccccc2s1 — remaining activity (Transmembrane protease serine 6; enzyme activity; inhibitor; 0.1 µM): 77%
O=C1OCCN1/N=C/c1ccc([N+](=O)[O-])o1 — inhibition (Palmitoyl-protein thioesterase 1; enzyme activity; inhibitor; 125 µM): 29%
Cc1cc([C@@H](C)Nc2ccccc2C(=O)O)c2nc(N3CCC(F)(F)CC3)c(C#N)c(=O)n2c1 — remaining binding (SRSF protein kinase 3 (SRPK3, Homo sapiens, UniProt Q9UPE1); binding; competition with immobilised ligand; 10 µM): 96%
COc1cc(-c2cncc3c2CN(C)Cc2cc(N4CCNCC4)ccc2-3)cc(OC)c1OC — remaining activity (Epidermal growth factor receptor (EGFR, Homo sapiens, UniProt P00533, L858R); enzyme activity; inhibitor; 1 µM): 36%
C=CC(=O)N1CCC(COCC(=O)N2CCN(c3nc(-c4cnc(N)nc4C(F)F)nc(N4CCOC[C@@H]4C)n3)CC2)CC1 — remaining binding (Protein kinase C delta type (PRKCD, Homo sapiens, UniProt Q05655); binding; competition with immobilised ligand; 1 µM): 100%
NCCCCCC(=O)O — inhibition (Palmitoyl-protein thioesterase 1; enzyme activity; inhibitor; 312 µM): 17.1%
N=C(N)NCCC[C@H](NC(=O)[C@H](Cc1ccc(C(=O)c2ccccc2)cc1)NC(=O)[C@H](Cc1cscn1)NC(=O)CCc1ccccc1)C(=O)c1nc2ccccc2s1 — remaining activity (Transmembrane protease serine 6; enzyme activity; inhibitor; 0.1 µM): 78%
